We go through 14 compounds from ChEMBL document CHEMBL2016541, “Synthesis and biological evaluation of isoxazolo[4,5-d]pyridazin-4-(5H)-one analogues as potent anti-inflammatory agents” (Bioorg Med Chem, 2012).

The nature of data set [1]: Inhibition of potato 5-LOX by EIA. Also on record: species or system Solanum tuberosum. The method, boiled down:
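Potato 5-LOX activity measured with an enzyme immunoassay (LOX assay kit). Mean of two determinations; deviation from the mean <10%.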

Data set [2] concerns Rattus norvegicus. Kind of data set: Ulcerogenic activity in rat assessed as ulcer index at 0.14 mmol/kg, po after 6 hrs. It is filed as toxicity, organism-based. The conditions noted are these: in vivo. The method, boiled down: (§1)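 Rats fasted 24 h (water allowed), then dosed orally with 0.14 mmol/kg in 1.0 mL 1% methylcellulose; vehicle controls given. Euthanized by CO2 at 6 h. Stomachs opened along the greater curvature, rinsed, and ulcers measured under magnifier lenses. UI = summed ulcer length (mm) per stomach averaged over 4 rats; mean ± SEM; one-way ANOVA with Holm–Sidak.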

Data set [3] has as its target T1, Prostaglandin G/H synthase 2 (Homo sapiens, UniProt P35354).
T1 sequence (P35354 whole entry): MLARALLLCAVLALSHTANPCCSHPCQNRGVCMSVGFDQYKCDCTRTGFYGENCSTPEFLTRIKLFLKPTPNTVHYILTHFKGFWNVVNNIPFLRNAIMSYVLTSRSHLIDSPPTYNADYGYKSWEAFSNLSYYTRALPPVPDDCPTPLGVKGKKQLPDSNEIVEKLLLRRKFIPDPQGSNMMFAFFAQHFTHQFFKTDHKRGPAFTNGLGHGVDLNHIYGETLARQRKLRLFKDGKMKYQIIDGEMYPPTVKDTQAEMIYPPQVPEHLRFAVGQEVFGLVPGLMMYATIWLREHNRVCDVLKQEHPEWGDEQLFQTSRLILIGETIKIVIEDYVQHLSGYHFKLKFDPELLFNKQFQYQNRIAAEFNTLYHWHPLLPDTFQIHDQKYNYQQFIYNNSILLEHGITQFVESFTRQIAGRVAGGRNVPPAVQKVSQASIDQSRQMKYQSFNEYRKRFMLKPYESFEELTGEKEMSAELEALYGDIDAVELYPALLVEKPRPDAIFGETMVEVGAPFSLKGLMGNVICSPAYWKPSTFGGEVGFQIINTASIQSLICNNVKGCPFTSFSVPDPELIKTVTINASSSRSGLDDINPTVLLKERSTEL
The data set is described as follows: Inhibition of human recombinant COX2 by fluorescence assay.

Data set [4] has as its system Rattus norvegicus. Kind of data set: Ulcerogenic activity in rat assessed as ulcer index at 30 mg/kg, po after 6 hrs. Also on record: dose 30 mg/kg, route oral. The conditions noted are these: in vivo. It is filed as toxicity, organism-based. The method, boiled down:
as §1

The subject of data set [5] is Rattus norvegicus. The data set is described as follows: Antiinflammatory activity in rat assessed as inhibition of carrageenan-induced rat paw oedema at 30 mg/kg, po after 3 hrs. It is filed as functional. The method, boiled down:
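Carrageenan-induced paw edema in rats. Compounds given orally, suspended in 1% aqueous methylcellulose. Test compounds dosed at 0.14 mmol, equivalent to 30 mg/kg ibuprofen. […] Mean ± SEM, n = 4.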

In data set [6] the test system is Rattus norvegicus. The data set is described as follows: Antiinflammatory activity in rat assessed as inhibition of carrageenan-induced rat paw oedema at 0.14 mmol/kg, po after 3 hrs. The format is functional. The method, boiled down: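 Carrageenan-induced paw edema in rats. Compounds given orally, suspended in 1% aqueous methylcellulose. Test compounds dosed at 0.14 mmol, equivalent to 30 mg/kg ibuprofen. Mean ± SEM, n = 4.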

`O=C(O)/C=C/c1ccc(O)c(O)c1` [CAFFEIC ACID] registered an IC50 in data set [1] of 4 µM.
As for `COc1ccc(Cc2nn(Cc3n[nH]c(=S)n3C)c(=O)c3c(C)noc23)cc1`, the UI in data set [2] came to 0.25 mm.
For the compound `Cc1noc2c(Cc3ccc([N+](=O)[O-])cc3)nn(Cc3n[nH]c(=S)n3C)c(=O)c12`, in data set [2], the UI is given as 0.25 mm.
Take `CCn1c(Cn2nc(Cc3ccc(OC)cc3)c3onc(C)c3c2=O)n[nH]c1=S`: the results for the IC50 in data set [3] and in data set [1] were 2.2 µM and 8.6 µM, respectively.
On to `CC(C)Cc1ccc(C(C)C(=O)O)cc1` (stereo not drawn) [IBUPROFEN], for which the UI in data set [4] was found to be 7 mm. The inhibition in vivo at 30 mg/kg in data set [5] worked out at 18.5%.
As for `CCNc1nnc(Cn2nc(Cc3ccccc3)c3onc(C)c3c2=O)s1`, the values for the IC50 in data set [3] and in data set [1] were greater than 100 µM and 72.8 µM, respectively.
Regarding `CNc1nnc(Cn2nc(Cc3ccc([N+](=O)[O-])cc3)c3onc(C)c3c2=O)s1`, in data set [2], the UI turned out to be 0.75 mm.
For the compound `CCn1c(Cn2nc(Cc3ccc([N+](=O)[O-])cc3)c3onc(C)c3c2=O)n[nH]c1=S`, the IC50 was 9.2 µM in data set [3] and 14.8 µM in data set [1]. For the same compound, the UI in data set [2] amounted to 0 mm. The inhibition in vivo at 140 µmol/kg in data set [6] came out at 38%.
With `Cc1noc2c(Cc3ccccc3)nn(Cc3n[nH]c(=S)n3-c3ccccc3)c(=O)c12`, the IC50 in data set [3] is greater than 100 µM; in data set [1], 45.1 µM.
As to `Cc1noc2c(Cc3ccccc3)nn(Cc3nnc(Nc4ccccc4)s3)c(=O)c12`, the UI in data set [2] is 0.5 mm.
For the compound `COc1ccc(Cc2nn(Cc3n[nH]c(=S)n3-c3ccccc3)c(=O)c3c(C)noc23)cc1`, in data set [2], the UI came out at 0 mm.
As to `Cc1noc2c(Cc3ccc([N+](=O)[O-])cc3)nn(Cc3n[nH]c(=S)n3-c3ccccc3)c(=O)c12`, the results for the IC50 in data set [3] and in data set [1] were greater than 100 µM and 16.5 µM, respectively.
As for `CC(c1cc2ccccc2s1)N(O)C(N)=O` (stereo not drawn) [ZILEUTON], in data set [1], inhibition was half-maximal at 1.1 µM (IC50).
In the case of `COc1ccc(Cc2nn(Cc3nnc(Nc4ccccc4)s3)c(=O)c3c(C)noc23)cc1`, the IC50 was greater than 100 µM in data set [3] and 46.2 µM in data set [1].
